Data taken from ChEMBL document CHEMBL1123403, “Pyrazolo[4,5-c]quinolines. 2. Synthesis and specific inhibition of benzodiazepine receptor binding” (J Med Chem, 1986).

What was measured:
[1] = target: GABA-A receptor; anion channel (Bos taurus) (UniProt P10063+P08220+P20237+P08219+P10064+P22300); test: Inhibition of specific [3H]flunitrazepam binding to Benzodiazepine receptor in bovine brain membranes at 34 uM; type: cell membranes
[2] = target: GABA-A receptor; anion channel; test: Inhibitory concentration against [3H]flunitrazepam binding to Benzodiazepine receptor in bovine brain membranes; type: cell membranes
Summary of the method: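 Membranes were made by homogenizing in ice-cold 0.32 M sucrose with protease inhibitors, spinning at 48000g, and osmotically shocking in 50 mM Tris-HCl. Membranes (0.4-0.5 mg protein, Lowry) were incubated with 1.0 nM [3H]flunitrazepam in 50 mM Tris-HCl at 0 °C for 90 min, then filtered and counted by scintillation. Nonspecific binding was defined with 10 μM diazepam. IC50 came from log-probit analysis of 4-6 concentrations, each in triplicate.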

Question: `Cc1nn(-c2ccccc2)c2c1c(N1CCN(C)CC1)nc1ccccc12` was tested. Which inhibition [1] did it give?
Answer: The inhibition was 41%.

Question: How did the IC50 [2] turn out when `Cc1nn(-c2ccccc2)c2c1c(=O)n(C)c1ccccc21` was run?
Answer: The IC50 was 3.4 µM.

Question: What about the inhibition [1] of the same compound?
Answer: Its inhibition is 85%.

Question: Which inhibition [1] does the source give for `Cc1nn(-c2ccccc2)c2c1c(N1CCOCC1)nc1ccccc12` here?
Answer: Its inhibition is 8%.

Question: With `Cc1nn(-c2cccc(Cl)c2)c2c1c(N1CCN(C)CC1)nc1ccccc12` as the compound, how does the inhibition [1] read?
Answer: Its inhibition is 49%.

Question: Which inhibition [1] does the source give for `Cc1cccc(-n2nc(C)c3c(Cl)nc4ccccc4c32)c1` here?
Answer: Its inhibition is 21%.

Question: For `Cc1nn(-c2cccc(Cl)c2)c2c1c(N1CCOCC1)nc1ccccc12`, which inhibition [1] is on record?
Answer: The inhibition was 24%.

Question: For `Cc1nn(-c2ccc(Cl)cc2)c2c1c(=O)n(C)c1ccccc21`, which IC50 [2] is on record?
Answer: The IC50 was 2.7 µM.

Question: And the inhibition [1]?
Answer: Its inhibition is 78%.

Question: For `Cc1cccc(-n2nc(C)c3c(N4CCN(C)CC4)nc4ccccc4c32)c1`, which inhibition [1] is on record?
Answer: Its inhibition is 44%.

Question: `Cc1ccc(-n2nc(C)c3c(O)nc4ccccc4c32)cc1` was tested. Which inhibition [1] did it give?
Answer: Its inhibition is 65%.

Question: Which IC50 [2] does the source give for `Cc1nn(-c2ccc(Cl)cc2)c2c1c(O)nc1ccccc12` here?
Answer: Its IC50 is 22 µM.

Question: And the inhibition [1]?
Answer: The inhibition was 70%.

Question: With `Cc1cccc(-n2nc(C)c3c(O)nc4ccccc4c32)c1` as the compound, how does the IC50 [2] read?
Answer: Its IC50 is 9 µM.

Question: And the inhibition [1]?
Answer: The inhibition was 97%.

Question: Which inhibition [1] does the source give for `Cc1cccc(-n2nc(C)c3c(N4CCOCC4)nc4ccccc4c32)c1` here?
Answer: Its inhibition is 7%.

Question: With `Cc1nn(-c2cccc(Cl)c2)c2c1c(O)nc1ccccc12` as the compound, how does the IC50 [2] read?
Answer: Its IC50 is 4.4 µM.

Question: And the inhibition [1]?
Answer: The inhibition was 94%.

Question: With `Cc1nn(-c2cccc(Cl)c2)c2c1c(=O)n(C)c1ccccc21` as the compound, how does the IC50 [2] read?
Answer: The IC50 was 1 µM.

Question: What about the inhibition [1] of the same compound?
Answer: Its inhibition is 96%.

Question: For `Cc1nn(-c2ccccc2)c2c1c(O)nc1ccccc12`, which inhibition [1] is on record?
Answer: The inhibition was 62%.

Question: How did the inhibition [1] turn out when `Cc1nn(-c2ccc(Cl)cc2)c2c1c(N1CCN(C)CC1)nc1ccccc12` was run?
Answer: Its inhibition is 23%.

Question: `Cc1[nH]nc2c1c(=O)[nH]c1ccccc12` was tested. Which inhibition [1] did it give?
Answer: Its inhibition is 47%.

Question: How did the inhibition [1] turn out when `Cc1ccc(-n2nc(C)c3c(=O)n(C)c4ccccc4c32)cc1` was run?
Answer: The inhibition was 63%.

Question: How did the inhibition [1] turn out when `COc1nc2ccccc2c2c1c(C)nn2-c1cccc(Cl)c1` was run?
Answer: Its inhibition is 18%.

Question: `Cc1nn(-c2cccc(Cl)c2)c2c1c(Cl)nc1ccccc12` was tested. Which inhibition [1] did it give?
Answer: Its inhibition is 21%.

Question: `Cc1cccc(-n2nc(C)c3c(=O)n(C)c4ccccc4c32)c1` was tested. Which IC50 [2] did it give?
Answer: Its IC50 is 0.26 µM.

Question: And the inhibition [1]?
Answer: Its inhibition is 95%.
